The text below walks through data of ChEMBL document CHEMBL4368886, “Design, synthesis, and biological activity of novel ammonium salts containing sterically hindered phenolic fragment and phosphoryl group” (Medchemcomm, 2018).

The test system of assay [1] is Candida albicans. Nature of the assay: Antimicrobial activity against Candida albicans 855-653 measured after 14 days by two-fold serial dilution method. The format is functional.
The test system of assay [2] is Escherichia coli. Nature of the assay: Antimicrobial activity against Escherichia coli CDC F-50 measured every 24 hrs for 5 days by two-fold serial dilution method. The format is functional.
Assay [3] relates to Staphylococcus aureus. Nature of the assay: Antimicrobial activity against Staphylococcus aureus 209p measured every 24 hrs for 5 days by two-fold serial dilution method. It is filed as functional.
The test system of assay [4] is Aspergillus niger. Nature of the assay: Bactericidal activity against Aspergillus niger BKMF-1119 measured after 4 hrs. The format is functional, organism-based. Summed up: (§1)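 Microbicidal (bactericidal/fungicidal) concentration, killing of microbial cells, determined per literature procedures; tests in duplicate, repeated twice.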
For assay [5], the system named is Bacillus cereus. Nature of the assay: Bactericidal activity against Bacillus cereus ATCC 8035 measured after 4 hrs. It is filed as functional. In a few lines: as §1
Assay [6] deals with Trichophyton mentagrophytes. Nature of the assay: Antimicrobial activity against Trichophyton mentagrophytes var. gypseum 1773 measured after 14 days by two-fold serial dilution method. It is filed as functional.
Assay [7] concerns Escherichia coli. Nature of the assay: Bactericidal activity against Escherichia coli CDC F-50 measured after 4 hrs. The format is functional. Summed up: as §1
Assay [8] deals with Pseudomonas aeruginosa. Nature of the assay: Bactericidal activity against Pseudomonas aeruginosa ATCC 9027 measured after 4 hrs. It is filed as functional. In a few lines: as §1
For assay [9], the system named is Aspergillus niger. Nature of the assay: Antimicrobial activity against Aspergillus niger BKMF-1119 measured after 14 days by two-fold serial dilution method. The format is functional, organism-based.
The subject of assay [10] is Candida albicans. Nature of the assay: Bactericidal activity against Candida albicans 855-653 measured after 4 hrs. It is filed as functional. In a few lines:
as §1

Assay [11] relates to Bacillus cereus. Nature of the assay: Antimicrobial activity against Bacillus cereus ATCC 8035 measured every 24 hrs for 5 days by two-fold serial dilution method. It is filed as functional.
Assay [12] relates to Staphylococcus aureus. Nature of the assay: Bactericidal activity against Staphylococcus aureus 209p measured after 4 hrs. The format is functional. Summed up: as §1
In assay [13] the test system is Pseudomonas aeruginosa. Nature of the assay: Antimicrobial activity against Pseudomonas aeruginosa ATCC 9027 measured every 24 hrs for 5 days by two-fold serial dilution method. It is filed as functional.
The test system of assay [14] is Trichophyton mentagrophytes var. granulosum. Nature of the assay: Bactericidal activity against Trichophyton mentagrophytes var. granulosum 1773 measured after 4 hrs. It is filed as functional. In a few lines: as §1

Values after ≈ are worked out from the molar mass of the structure shown. Active and inactive are the calls of the source. The calls are words filed in the database; no cut-off is given here.

In the case of `CCCCCCCCCC[N+](C)(C)CCNC(=O)CCc1cc(C(C)(C)C)c(O)c(C(C)(C)C)c1`, the MIC in assay [1] (855-653, 336 h) was found to be 3.3 µM; in assay [2], 27.4 µM; in assay [3], 1.6 µM; in assay [5] (ATCC 8035, 4 h) it was 55 µM; in assay [7] (CDC F-50, 4 h), 55 µM; in assay [8] (ATCC 9027, 4 h), 55 µM. In addition, the MIC is 6.9 µM in assay [10] (855-653, 4 h); 6.8 µM in assay [11]; 1.6 µM in assay [12]; 27.4 µM in assay [13]. Further, the MIC entry in assay [4], in assay [6], in [9] and in [14] was “inactive” each time.

On to `CCCCCCCCCCCC[N+](C)(C)CCCNC(=O)CCc1cc(C(C)(C)C)c(O)c(C(C)(C)C)c1`, for which the MIC entry in assay [1], in assay [2], in assay [4], in [6], in assay [7] and in assay [8] was “inactive” throughout. The MIC result in assay [9], in assay [10], in assay [13] and in assay [14] was “inactive” throughout. The MIC amounted to 102 µM in assay [3]; 206 µM in assay [5] (ATCC 8035, 4 h); 206 µM in assay [11]; 102 µM in assay [12].

Regarding `CCCCCCCCCCCC[N+](C)(C)CCNC(c1cc(C(C)(C)C)c(O)c(C(C)(C)C)c1)P(=O)(OCC)OCC` (centres undefined), the MIC in [1] (855-653, 336 h) turned out to be 45.2 µM; in assay [3], 45.2 µM; in assay [5] (ATCC 8035, 4 h) it was 361 µM; in [10] (855-653, 4 h), 45.2 µM; in [11] it was 361 µM; in assay [12] it was 45.2 µM. Besides, the MIC result in [2], in assay [4], in assay [6], in assay [7], in assay [8] and in [9] was “inactive” in each case. In addition, the MIC entry in assay [13] and in assay [14] was “inactive” in each case.

Take `O=C(N[C@H](CO)[C@H](O)c1ccc([N+](=O)[O-])cc1)C(Cl)Cl` [CHLORAMPHENICOL]: the values for the MIC in assay [2], in assay [3] and in [11] were 386 µM (≈ 125 µg/mL), 193 µM (≈ 62.4 µg/mL) and 193 µM (≈ 62.4 µg/mL), respectively.

Regarding `CC[N+](C)(C)CCCNC(c1cc(C(C)(C)C)c(O)c(C(C)(C)C)c1)P(=O)(OC(C)C)OC(C)C` (centres undefined), the MIC in assay [1] (855-653, 336 h) is 422 µM; in assay [3], 105 µM; in [5] (ATCC 8035, 4 h) it was 421 µM; in assay [10] (855-653, 4 h), 422 µM; in assay [11] it was 105 µM; in assay [12], 105 µM. In addition, the MIC result in assay [2], in assay [4], in assay [6], in [7], in assay [8] and in assay [9] was “inactive” throughout. For the same molecule, the MIC result in assay [13] and in [14] was “inactive” throughout.

In assay [1] (855-653, 336 h), `CC[N+](C)(C)CCNC(=O)CCc1cc(C(C)(C)C)c(O)c(C(C)(C)C)c1` yielded an MIC of 68.5 µM. For the same molecule, the MIC entry in assay [2], in [3], in assay [4], in assay [5], in assay [6] and in assay [7] was “inactive” throughout. The MIC entry in [8], in assay [9], in [10], in assay [11], in assay [12] and in [13] was “inactive” in each case. The MIC entry in [14] is “inactive”.

Turning to `CCCCCCCC[N+](C)(C)CCNC(=O)CCc1cc(C(C)(C)C)c(O)c(C(C)(C)C)c1`, the MIC in [1] (855-653, 336 h) amounted to 29 µM; in assay [3], 29 µM; in assay [5] (ATCC 8035, 4 h), 58 µM; in assay [10] (855-653, 4 h), 29 µM; in assay [11], 58 µM; in [12] it was 29 µM. The MIC entry in assay [2], in [4], in [6], in [7], in [8] and in assay [9] was “inactive” in each case. The MIC result in assay [13] and in [14] was “inactive” throughout.

For the molecule `CCCCCCCCCC[N+](C)(C)CCCNC(=O)CCc1cc(C(C)(C)C)c(O)c(C(C)(C)C)c1`, the MIC in [1] (855-653, 336 h) was 0.9 µM; in assay [2], 26.8 µM; in [3] it was 1.5 µM; in [5] (ATCC 8035, 4 h), 107 µM; in assay [7] (CDC F-50, 4 h), 53.6 µM; in assay [8] (ATCC 9027, 4 h), 26.8 µM. In addition, the MIC in assay [10] (855-653, 4 h) stood at 0.9 µM; in assay [11], 6.7 µM; in assay [12] it was 3.3 µM; in assay [13], 26.8 µM. Further, the MIC result in assay [4], in [6], in assay [9] and in assay [14] was “inactive” each time.

As for `CC(C)OP(=O)(OC(C)C)C(NCCC[N+](C)(C)Cc1ccccc1)c1cc(C(C)(C)C)c(O)c(C(C)(C)C)c1` (centres undefined), the MIC result in [1], in assay [2], in [4], in assay [6], in assay [7] and in [8] was “inactive” in each case. The MIC result in [9], in assay [10], in assay [13] and in assay [14] was “inactive” throughout. The MIC in [3] was 95.3 µM; in assay [5] (ATCC 8035, 4 h) it was 95.3 µM; in [11], 95.3 µM; in assay [12], 95.3 µM.

In the case of `CCn1cc(C(=O)O)c(=O)c2cc(F)c(N3CCNCC3)cc21` [NORFLOXACIN], the MIC in [2] amounted to 4.7 µM (≈ 1.5 µg/mL); in assay [3], 7.5 µM (≈ 2.4 µg/mL); in assay [5] (ATCC 8035, 4 h), 50 µM (≈ 16 µg/mL); in assay [7] (CDC F-50, 4 h) it was 4.7 µM (≈ 1.5 µg/mL); in assay [8] (ATCC 9027, 4 h) it was 48.8 µM (≈ 15.6 µg/mL); in [11], 25 µM (≈ 7.98 µg/mL). Besides, the MIC in assay [12] amounted to 7.5 µM (≈ 2.4 µg/mL); in assay [13], 9.4 µM (≈ 3 µg/mL).

For `CCOP(=O)(OCC)C(NCCC[N+](C)(C)Cc1ccccc1)c1cc(C(C)(C)C)c(O)c(C(C)(C)C)c1` (centres undefined), the MIC stood at 199 µM in [1] (855-653, 336 h); 99.5 µM in [3]; 24.8 µM in assay [5] (ATCC 8035, 4 h); 199 µM in [10] (855-653, 4 h); 24.8 µM in assay [11]; 199 µM in assay [12]. Also, the MIC result in assay [2], in assay [4], in [6], in assay [7], in assay [8] and in assay [9] was “inactive” in each case. For the same molecule, the MIC entry in assay [13] and in assay [14] was “inactive” in each case.

In the case of `CCOP(=O)(OCC)C(NCC[N+](C)(C)Cc1ccccc1)c1cc(C(C)(C)C)c(O)c(C(C)(C)C)c1` (centres undefined), the MIC was 177 µM in [1] (855-653, 336 h); 51 µM in assay [3]; 102 µM in [5] (ATCC 8035, 4 h); 177 µM in assay [10] (855-653, 4 h); 6.4 µM in assay [11]; 407 µM in assay [12]. For the same molecule, the MIC result in assay [2], in [4], in [6], in [7], in [8] and in [9] was “inactive” each time. Moreover, the MIC entry in assay [13] and in assay [14] was “inactive” in each case.

As to `CCOP(=O)(OCC)C(NCC[N+](C)(C)CC)c1cc(C(C)(C)C)c(O)c(C(C)(C)C)c1` (centres undefined), the MIC result in [1], in assay [2], in assay [4], in assay [6], in [7] and in assay [8] was “inactive” in each case. The MIC result in [9], in assay [10], in assay [13] and in assay [14] was “inactive” throughout. Also, the MIC was 56.8 µM in [3]; 56.8 µM in assay [5] (ATCC 8035, 4 h); 56.8 µM in assay [11]; 56.8 µM in [12].

In the case of `CCCCCCCCCCCCCCCC[N+](C)(C)CCNC(=O)CCc1cc(C(C)(C)C)c(O)c(C(C)(C)C)c1`, the MIC in [1] (855-653, 336 h) was determined as 383 µM; in [3] it was 95.7 µM; in assay [10] (855-653, 4 h), 383 µM; in assay [11] it was 383 µM. Besides, the MIC result in assay [2], in assay [4], in [5], in assay [6], in assay [7] and in [8] was “inactive” in each case. The MIC result in assay [9], in assay [12], in assay [13] and in assay [14] was “inactive” throughout.

For orientation: MIC means the lowest concentration that inhibits growth of the organism.
